Compound activity from PubChem BioAssay.
ERAP1 inh: blocks human ERAP1 aminopeptidase activity; Q9NZ08; recombinant ERAP1, Leu-AMC fluorescence, 60 min; inhibition, % at 10.7 µM; hit rate 0.15% among 340,000; AID 652197;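 active = mean replicate inhibition of at least 30%, or all replicates individually reaching that 30% level; inactive = mean below 30% and not every replicate reaching it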
PGC1a acetyl inh: PGC1a acetylation modulation, inhibitor mode. U2OS PGC1a acetylation, AlphaScreen anti-acetyl-lysine; with virally co-expressed GCN5 acetyltransferase. inhibition, % at 15.6 µM. hit rate 0.17% among 350,000;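 active = every replicate shows inhibition of at least 40%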
FGF22 binding: FGF22 (human) thermal shift binding; Q9HCT0; recombinant FGF22 thermal shift, SYPRO orange fluorescence; percent of sucrose octasulfate shift, DMSO zero; activity (Tm shift, normalised), % at 9.99 µM; hit rate 1.5% among 340,000; AID 651658;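 active = mean Tm shift, scaled 0 neutral to 100 positive control, at about 1.3% or above, every replicate too, limit read from the data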
Target sequence (Q9HCT0 whole entry, looked up): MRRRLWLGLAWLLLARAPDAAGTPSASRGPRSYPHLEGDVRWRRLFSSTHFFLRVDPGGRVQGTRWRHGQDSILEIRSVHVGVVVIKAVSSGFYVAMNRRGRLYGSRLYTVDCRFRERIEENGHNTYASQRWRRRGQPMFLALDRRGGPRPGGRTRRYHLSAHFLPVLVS
SIRT5 block: inhibitors of human sirtuin-5 desuccinylase; Q9NXA8; Purified SirT5, succinyl-peptide AMC, trypsin-coupled fluorescence; inhibition, % at 15 µM; hit rate 1.1% among 330,000; AID 652115; in the data active = inhibition above about 15%
Target sequence (Q9NXA8 whole entry, looked up): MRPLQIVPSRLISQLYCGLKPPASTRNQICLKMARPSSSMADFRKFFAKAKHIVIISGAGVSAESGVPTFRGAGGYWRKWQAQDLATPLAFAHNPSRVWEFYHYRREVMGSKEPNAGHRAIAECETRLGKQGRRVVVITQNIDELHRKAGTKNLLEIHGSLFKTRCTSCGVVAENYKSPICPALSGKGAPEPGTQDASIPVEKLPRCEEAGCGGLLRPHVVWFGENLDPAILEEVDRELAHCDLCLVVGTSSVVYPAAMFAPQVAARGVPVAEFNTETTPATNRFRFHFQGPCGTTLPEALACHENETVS
FN deposition inh: fibronectin deposition inhibition. inhibition, % at 12.6 µM. AH1F fibroblasts, Alexa488-fibronectin deposition fluorescence, overnight. hit rate 0.086% among 350,000;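 active = mean inhibition across replicates of 30% or more, regardless of how many single replicates reach that level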
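test system = AH1F fibroblasts assembling fluorescent fibronectin matrix | quantity = 10000 AH1F cells per well | buffer or medium = DMEM plus 2% serum, read in PBS | doses = single dose, pinned | incubation = 1 h cell attachment, overnight exposure to compound and label | detection = fluorescence at 485 nm excitation, 525 nm emission | read-out basis = inhibition from reduced deposited-fibronectin fluorescence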
Numbers stand for hits; . = inactive; / = not tested or not shown; ! = not confirmed by another sample. In the library only some 2.2% were active in any assay of this set; here they are far more common.

SMILES	ERAP1 inh	PGC1a acetyl inh	FGF22 binding	SIRT5 block	FN deposition inh
NC(=O)CSc1nccn1Cc1ccccc1	.	.	43	.	.
COc1ccc(N(CC(=O)Nc2cccnc2)S(C)(=O)=O)cc1	.	/	43	.	.
COc1ccc(NC(=O)N(C)C[C@H]2OCCCC[C@H](C)Oc3ccc(NS(=O)(=O)c4ccccc4)cc3C(=O)N([C@@H](C)CO)C[C@@H]2C)cc1	.	.	.	.	.
NC(=S)c1ncc(C(F)(F)F)cc1Cl	/	.	.	.	.
C[C@@H]1CN([C@H](C)CO)C(=O)Cc2cc(NC(=O)Cc3ccccc3)ccc2O[C@@H]1CN(C)Cc1ccc(C(F)(F)F)cc1	.	.	.	16	.
O=C(c1ccc(F)cc1)C(CN1CCOCC1)c1ccccc1 (stereo not given)	.	60	.	.	/
Cc1noc(C)c1NC(=O)N(C)C[C@H]1OCCCC[C@@H](C)Oc2ccc(NC(=O)Cc3ccccc3)cc2C(=O)N([C@H](C)CO)C[C@H]1C	.	.	.	.	/
CCNC(=O)[C@H]1[C@H](CO)[C@H]2Cn3c(ccc(C4=CCCCC4)c3=O)[C@@H]1N2CC	.	.	/	.	/
Cc1cc(C(=O)CCl)c(C)n1Cc1ccco1	.	/	43	.	.
COc1ccc(-c2cc(C(=O)N/N=C/c3cc(OC)c(OC)cc3OC)c3ccccc3n2)cc1	.	45	.	.	.
COc1ccc2c3c([nH]c2c1)[C@H](CO)N(S(C)(=O)=O)CC31CCN(Cc2cccc(F)c2)CC1	/	.	/	/	/
CC=Cc1ccc2n(c1=O)C[C@H]1[C@H](CO)[C@@H](C(=O)OC)N(CCc3ccccc3)[C@@H]21 (mixture of isomers)	.	/	.	.	/
COc1ccc(CCN(Cc2nc3ccccc3c(=O)[nH]2)C(=O)C2CC2)cc1	.	.	43	.	.
COc1ccc2c3c([nH]c2c1)[C@H](CO)N(C(=O)c1cccnc1)CC31CCN(C(=O)CN(C)C)CC1	.	.	/	.	/
COCCNC(=O)COc1ccc(C)cc1C(=O)c1cc(C#N)c(=O)n(C2CC2)c1	.	/	44	.	.
N#Cc1ccc(OCC(=O)N/N=C(\CCC(=O)O)c2cccs2)cc1	.	.	43.4	.	.
CC(C)NC(=O)Nc1ccc2c(c1)CC(=O)N([C@@H](C)CO)C[C@@H](C)[C@@H](CN(C)S(C)(=O)=O)O2	.	.	.	/	/
C[C@H]1CCCCO[C@H](CN(C)C(=O)Nc2cccc3ccccc23)[C@@H](C)CN([C@@H](C)CO)C(=O)c2cc(NC(=O)Nc3ccc4c(c3)OCO4)ccc2O1	.	.	12	.	/
C=CCN1C=C2C(=O)C(C)(OC(=O)c3ccc(OC)cc3)C(=O)C(c3ccco3)=C2C=C1CCCC (stereo not given)	.	.	.	/	.
C[C@H]1CN([C@@H](C)CO)S(=O)(=O)c2ccc(-c3ccc(F)cc3)cc2O[C@H]1CN(C)C	.	.	.	.	.
Cc1ccc(S(=O)(=O)Nc2ccc3c(c2)C(=O)N([C@@H](C)CO)C[C@H](C)[C@@H](CN(C)Cc2ccc(C(F)(F)F)cc2)OCCCC[C@@H](C)O3)cc1	.	.	.	17	.
C[C@H]1CN([C@@H](C)CO)S(=O)(=O)c2ccc(-c3ccccc3)cc2O[C@H]1CN(C)C(=O)c1ccccc1F	/	.	/	/	.
CN1C(=O)c2cc(NC(=O)c3cccc(F)c3)ccc2OC[C@H]2O[C@@H](CC(=O)NCc3ccccc3Cl)CC[C@H]21	.	.	1.6	.	.
O=C(O)COc1ccccc1/C=N/NC(=O)CSc1nnc(SCc2cccc3ccccc23)s1	/	.	.	17	.
CO[C@H]1CN(C)C(=O)c2cc(C#N)ccc2OC[C@@H]2O[C@@H](CC[C@H]2OC)CCN(C)C(=O)[C@H]1C	.	.	.	.	.
SMILES	ERAP1 inh	PGC1a acetyl inh	FGF22 binding	SIRT5 block	FN deposition inh
COc1ccc(S(=O)(=O)N(C)C[C@H]2Oc3ccc(NC(=O)NC4CCCCC4)cc3CC(=O)N([C@H](C)CO)C[C@@H]2C)cc1	.	.	.	.	.
CC1(C)c2ccccc2-c2nc3ccccc3cc2C1N1CCOCC1 (stereo not given)	.	.	43	/	.
C[C@@H]1CCCCO[C@H](CN(C)C(=O)CCC(F)(F)F)[C@H](C)CN([C@@H](C)CO)C(=O)c2cc(NS(=O)(=O)c3ccc(Cl)cc3)ccc2O1	.	.	.	17!	.
O=C1CC(c2ccccc2)CC(O)=C1C=Nc1ccccc1 (stereo not given)	.	.	44	.	.
Cc1ccc(C(=O)/C=C/c2cc(C#N)n(C)c2C)cc1	.	.	.	21.9	.
CNC(=O)C[C@H]1CC[C@H]2[C@H](COc3ccc(NC(=O)c4cc(F)cc(F)c4)cc3C(=O)N2C)O1	.	.	.	.	.
CN(CC(=O)Nc1ccc(Cl)c(C(F)(F)F)c1)C(=O)c1cc(=O)c2ccccc2o1	.	.	.	22	/
COc1ccc(CN(C)C[C@H]2Oc3ccc(NS(=O)(=O)c4cn(C)cn4)cc3C(=O)N([C@H](C)CO)C[C@@H]2C)cc1	.	.	.	.	/
COc1ccc(S(=O)(=O)N(C)C[C@@H]2Oc3ccc(N(C)C)cc3CC(=O)N([C@H](C)CO)C[C@H]2C)cc1	.	.	.	.	.
C[C@@H]1CCCCO[C@@H](CN(C)S(=O)(=O)c2ccccc2)[C@H](C)CN([C@@H](C)CO)C(=O)c2cc(NC(=O)Nc3cccc4ccccc34)ccc2O1	.	.	.	.	.
CN(C)CC(=O)N1[C@H](CO)[C@@H](c2ccccc2)C12CN(C(=O)c1cccc(F)c1)C2	.	.	.	.	/
COc1cccc(CNC(=O)C[C@@H]2C=C[C@@H](NC(=O)C3CCOCC3)[C@@H](CO)O2)c1	.	.	.	.	.
CCOC(=O)CSc1nc2ccccc2c(=O)n1CC(C)C	.	.	42.9	.	/
CC(C)NC(=O)N[C@H]1C=C[C@H](CC(=O)NC2Cc3ccccc3C2)O[C@H]1CO	/	.	.	.	.
C[C@H]1CN([C@@H](C)CO)S(=O)(=O)c2ccc(C3=CCCC3)cc2O[C@@H]1CN(C)C(=O)Nc1ccc2c(c1)OCO2	.	.	.	.	.
CO[C@H]1CN(C)C(=O)c2cc(NC(=O)Nc3cccc(F)c3)ccc2OC[C@H](C)N(C(=O)Nc2c(C)noc2C)C[C@@H]1C	.	.	.	.	.
CCOC(=O)N1CCN(Cc2nc(-c3cccc(C)c3)no2)CC1	.	.	.	.	/
CCCCn1c2c(cc(C(=O)OC)c1=O)C(=O)CCC2	.	.	.	.	.
C[C@H](CO)N1C[C@H](C)[C@@H](CN(C)S(=O)(=O)c2ccc(Cl)cc2)Oc2ccc(NC(=O)c3ccncc3)cc2C1=O	.	.	.	.	.
COc1ccc([C@H]2CN(CCc3ccccc3)C(=O)[C@@H]2CC(=O)Nc2ccccc2)cc1	.	.	.	18	.
Cc1cc(C)n2cc(CSc3ncn[nH]3)nc2n1	.	.	43	.	.
CN(C)CCCCCCNC(=O)[C@@H]1C[C@@H]2C(=O)NCC(=O)N2[C@@H]1c1cccc(OCCO)c1	.	/	.	18	/
COc1ccc(S(=O)(=O)N2CCCCN3[C@H](C2)[C@H](c2ccc(C#CC(C)C)cc2)[C@@H]3CO)cc1	.	.	.	16	/
O=C(Nc1cc(C(F)(F)F)ccc1N1CCCCC1)C1=COCCO1	.	/	1.9	/	.
CCOc1ccc(Nc2ncnc3ccc([N+](=O)[O-])cc23)cc1	.	50	.	.	.
C[C@H]1CN([C@@H](C)CO)S(=O)(=O)c2ccc(C3=CCCCC3)cc2O[C@H]1CN(C)S(=O)(=O)c1ccc(F)cc1	.	.	.	27	/
C=CCC1=C/C(=C\c2c(N)n3nc(CC(=O)N4CCCC4)sc3nc2=O)C=C(OC)C1=O	.	.	.	20	.
CCOc1ccc(CCNS(=O)(=O)c2cn(C)cn2)cc1OCC	.	.	.	33.1	.
